Screening results as filed in PubChem BioAssay.
TAG inh = inhibitors of triacylglycerol accumulation, primary screen, cell-based, uHTS, fluorescence, H9c2 | inhibition, % at 12.5 µM | hit rate 0.66% among 230,000 | H9c2 cells, Nile Red lipid (TAG) fluorescence; cells loaded with 200 µM oleic acid;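 active means pattern-corrected inhibition of lipid staining of at least 50% with the nuclear-stain viability signal not falling by more than 50%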
GRK2 inh = compounds blocking aptamer binding on GRK2 – biochemical, human GRK2, bead flow cytometry, HTS, primary screen | FAM-aptamer displacement from GRK2 | inhibition of aptamer binding, % at 10 µM | hit rate 0.59% among 330,000 | AID 488847, 2010;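 active means inhibition of aptamer binding above 40%, roughly 3 SD of noise, on plates passing a quality check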;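 further: median bead fluorescence of bound FAM aptamer so fluorescent compounds give negative values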
Lipid droplet = inhibitors of hepatocyte lipid droplet formation, primary screen, imaging, high-throughput imaging, BODIPY stain. AML12 mouse hepatocytes, oleate lipid droplets. inhibition, % at 6.5 µM. hit rate 0.4% among 240,000. AID 1656, 2009;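 active means lipid droplet intensity inhibited by at least 50%, with more than 500 cells counted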
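System: AML12 hepatocytes (mouse). Probe or stimulus: oleic acid at 100 µM to induce lipid droplet formation. Times: overnight treatment with compound plus oleate. Detection: Image-based BODIPY and DAPI two-channel analysis. Evaluation: percent inhibition of filter-corrected integrated lipid droplet intensity per well.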
NTR1 ag = agonists of human NTR1, primary screen, imaging, U2OS cells, beta-arrestin-GFP, high content. Neurotensin receptor type 1 (Homo sapiens), P30989. NTR1-U2OS beta-arrestin-GFP spot imaging, agonist mode. activation, % at 20 µM. hit rate 0.17% among 330,000;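 active means activation at or above 40% of the spot to cytoplasm intensity ratio, with at least 20 cells analyzed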
Beta2AR agonist = beta2AR agonists driving receptor internalization, primary screen, cell-based, FAP fluorogen, flow cytometry. Am2.2-beta2AR cells. Beta-2 adrenergic receptor (Homo sapiens), P07550. response, % (test concentration not listed). hit rate 0.43% among 340,000. AID 504454, 2011;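 active means response above a set limit, near 3 SD of response in nonfluorescent compounds, cut at about 42% in these data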
Target sequence (P07550 whole entry, looked up): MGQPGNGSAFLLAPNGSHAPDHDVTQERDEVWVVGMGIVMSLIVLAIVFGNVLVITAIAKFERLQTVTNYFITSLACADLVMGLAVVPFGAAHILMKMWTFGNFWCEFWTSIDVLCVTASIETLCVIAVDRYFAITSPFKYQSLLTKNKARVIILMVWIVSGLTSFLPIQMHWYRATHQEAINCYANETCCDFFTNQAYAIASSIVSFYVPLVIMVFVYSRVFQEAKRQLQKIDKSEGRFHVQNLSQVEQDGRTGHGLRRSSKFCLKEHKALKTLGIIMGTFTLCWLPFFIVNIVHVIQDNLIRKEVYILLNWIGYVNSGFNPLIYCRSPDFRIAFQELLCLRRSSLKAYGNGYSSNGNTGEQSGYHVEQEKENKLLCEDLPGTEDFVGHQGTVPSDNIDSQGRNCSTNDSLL
Arr AP2 block = inhibitors of beta-arrestin/AP2 binding, primary screen, biochemical, GPCR trafficking, flow cytometry; hit rate 0.31% among 340,000; FITC-arrestin peptide / GST-AP2 beads; AP2 beta2 appendage carries R879A mutation; inhibition, % at 10 µM; AID 504490, 2011; beta-arrestin 1 C-terminal peptide binding to AP2 beta2-adaptin appendage (human);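 active means inhibition above a set limit, near 3 SD of compounds lacking own fluorescence, cut at about 54% in these data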
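Material – GST-tagged AP2 beta2-adaptin appendage (R879A) on 4 µm glutathione beads · Probe or stimulus – fluorescein-tagged arrestin peptide at 50 nM final · Timing – 12 min plus 1 h, RT · Detection – bead flow cytometry, FITC channel · Read-out basis – inhibition as reduced fluorescein signal on beads, percent · Medium – PBS plus Tween 20 (0.05%) and BSA (0.1%)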
Lipid drop inh = hepatocyte lipid droplet accumulation inhibitors, confirmation, imaging, AML12 mouse hepatocytes, single concentration, high-content; shares compounds with Lipid droplet; BODIPY lipid droplet imaging; droplets induced with 100 µM oleic acid; inhibition, % at 5.2 µM; hit rate 65% among 870;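 active means inhibition of lipid droplet metric at least 50%, with more than 300 cells in each of four replicates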
AML12 tox img = AML12 hepatocyte cytotoxicity, counter-screen for hepatic lipid droplet formation project, imaging, DAPI nuclear morphology imaging; shares compounds with Lipid droplet; AML12 mouse hepatocytes; hits give high values; cells fed 100 µM oleate overnight; z-score at 5 µM; hit rate 3% among 870; AID 463200, 2010; in the data active means z-score above about 6.3;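 further: compound exposure lasted overnight at 37 °C before fixation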
AML12 tox ATP = AML12 hepatocyte cytotoxicity, confirmation, cytotoxicity control for hepatic lipid droplet formation project, cell-based, single concentration; shares compounds with Lipid droplet; AML12 mouse hepatocyte viability, ATP luminescence; cells loaded with 100 µM oleic acid; cytotoxicity, % at 50 µM; 530 tested, under 10 active;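 active means cytotoxicity above 50% in each of four replicates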;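 further: compound exposure lasted overnight at 37 °C before the ATP read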
Of the large screens only hits and unclear results are named; the others gave an inactive call (follow-up assays come after a bar, where shown). An excerpt weighted towards active compounds, which were near 2% of everything screened.

Cc1ccccc1OCc1nnc(SCC(=O)Nc2ccc3c(c2)oc2ccccc23)n1C	Lipid droplet 93 (no result: TAG inh) | Lipid drop inh inactive | AML12 tox img inactive
Nc1ccc(-c2cc(-c3ccc(N)cc3)nc(-c3ccccc3)n2)cc1	none (no result: TAG inh)
Cc1cccc(NC(=O)c2cccc(OC(=S)N3CCOCC3)c2)c1	Lipid droplet 84 (no result: TAG inh) | Lipid drop inh 104 | AML12 tox img inactive | AML12 tox ATP inactive
CCOc1ccccc1N1C(=O)CC(Sc2n[nH]c(-c3ccccc3)n2)C1=O (configuration not stated)	none
Cc1ccccc1C(=O)OC(C)C(=O)NCc1ccc2c(c1)OCO2 (configuration not stated)	none (no result: Lipid droplet)
O=C(Nc1cc(Cl)ccc1Cl)N1CCCC1	none
CCOc1ccc(NS(=O)(=O)c2ccc(C(=O)N3CCCCC3)cc2)cc1	Lipid droplet 57 | Lipid drop inh 87 | AML12 tox img inactive | AML12 tox ATP inactive
COc1ccc(N2Cc3ccccc3C2=O)cc1	none
CC(C)c1ccccc1NC(=O)COC(=O)c1c2c(nc3ccccc13)CCN(Cc1ccccc1)C2	Lipid droplet 54 (no result: TAG inh) | Lipid drop inh inactive | AML12 tox img inactive | AML12 tox ATP inactive
C/C(=N\Nc1ccc(S(=O)(=O)Nc2ccccc2)cc1[N+](=O)[O-])c1ccc(N2CCOCC2)cc1	Lipid droplet 51 | Lipid drop inh 72 | AML12 tox img inactive | AML12 tox ATP inactive
CCCCNS(=O)(=O)c1ccc2nc(-c3cccnc3)cc(C(=O)NCCCN(CC)CC)c2c1	none (no result: TAG inh, Beta2AR agonist, Arr AP2 block)
CCOc1ccc2ccccc2c1/C=N/NC(=O)CNC(=O)C(c1ccccc1)c1ccccc1	Lipid droplet 82 (no result: TAG inh) | Lipid drop inh 92 | AML12 tox img inactive | AML12 tox ATP inactive
COc1ccc(C(=O)OC(C)C(=O)Nc2cc(C(F)(F)F)ccc2Cl)c(OC)c1OC (configuration not stated)	Lipid droplet 80 (no result: TAG inh) | Lipid drop inh 107 | AML12 tox img inactive | AML12 tox ATP inactive
COc1ccc(-c2csc(NC(=O)c3ccc(OCC(=O)N4CCOCC4)c(OC)c3)n2)cc1OC	Lipid droplet 71 (no result: TAG inh) | Lipid drop inh 96 | AML12 tox img inactive | AML12 tox ATP inactive
CCOc1ccccc1NC(=O)CCCNC(=O)c1ccc(Cl)cc1	Lipid droplet 73 (no result: TAG inh) | Lipid drop inh 78 | AML12 tox img inactive | AML12 tox ATP inactive
CC(C)(C)c1ccc(-c2nnc(SCC(=O)Nc3sc4c(c3C#N)CCCC4)o2)cc1	Lipid droplet 58 (no result: TAG inh) | Lipid drop inh inactive | AML12 tox img inactive
COc1ccc(Cl)c(NC(=O)C/C(C)=N/NC(=O)CCc2ccccc2)c1	Lipid droplet 122 (no result: TAG inh) | Lipid drop inh 99 | AML12 tox img inactive | AML12 tox ATP inactive
CCOC(=O)/C(C(=O)Nc1ccccc1Cl)=C1/NC(C)(C)Cc2ccccc21	Lipid droplet 53 (no result: TAG inh) | Lipid drop inh inactive | AML12 tox img inactive
CC(C)(C)c1ccc(C(=O)NNC(=O)CCC(=O)Nc2ccccc2)cc1	none
Cc1[nH][nH]c(=O)c1C(c1ccc(-c2cccc(Cl)c2)o1)c1c(C)[nH][nH]c1=O	none
O=C(/C=C/c1ccc2c(c1)OCO2)Nc1nc(-c2ccccc2)cs1	none (no result: Lipid droplet)
CCOc1ccc(NS(=O)(=O)c2ccc(C(=O)N(CC)CC(=O)NCc3cccs3)cc2)cc1	Lipid droplet 78 | Lipid drop inh 98 | AML12 tox img inactive | AML12 tox ATP inactive
C/C(=N\Nc1ccc(S(=O)(=O)Nc2ccc(Cl)cc2)cc1[N+](=O)[O-])c1ccc(N2CCOCC2)cc1	Lipid droplet 88 (no result: TAG inh) | Lipid drop inh inactive | AML12 tox img inactive | AML12 tox ATP inactive
CCOc1cc(N2CCOCC2)c(OCC)cc1NC(=O)c1[nH]c(C)c(C(C)=O)c1C	none (no result: Lipid droplet)
CCOC(=O)c1ccc(S(=O)(=O)Nc2ccc(N3CCOCC3)cc2)cc1	Lipid droplet 86 (no result: TAG inh) | Lipid drop inh 79 | AML12 tox img inactive | AML12 tox ATP inactive
Cc1ccc(S(=O)(=O)Nc2ccccc2N2CCCCC2)cc1	none (no result: Lipid droplet)
Cn1nc(C(F)(F)F)c(-c2cccc(C(F)(F)F)c2)c1NC(=O)Nc1ccc(F)cc1	Lipid droplet 69 | Lipid drop inh 90 | AML12 tox img inactive | AML12 tox ATP inactive
COc1cc(NC(=O)c2cnc(N)s2)cc(C(=O)Nc2cccc(C(F)(F)F)c2)c1	none (no result: Beta2AR agonist, Arr AP2 block)
Cc1[nH]n(-c2ccccc2)c(=O)c1C(C[N+](=O)[O-])c1ccc(Br)cc1 (configuration not stated)	none
O=C(Cc1coc2ccc3ccccc3c12)NC1CCCc2ccccc21 (configuration not stated)	Lipid droplet 52 (no result: TAG inh) | Lipid drop inh 91 | AML12 tox img inactive | AML12 tox ATP inactive
COc1ccc(-c2csc(NC(=O)c3c(OC)cccc3OC)n2)cc1	none (no result: TAG inh)
CC1CCN(C(=O)c2ccc3c(c2NCCO)C(=O)c2ccccc2C3=O)CC1	TAG inh 118, Lipid droplet 68 | Lipid drop inh 109 | AML12 tox img inactive | AML12 tox ATP inactive
O=C(CSC(=S)N1CCCC1)N1CCN(S(=O)(=O)c2ccccc2F)CC1	none (no result: Lipid droplet)
Cc1ccsc1C(=O)OCC(=O)NCc1ccc(Cl)cc1	none (no result: Lipid droplet)
Cc1ccccc1OCC(=O)NCCCNC(=O)c1ccccn1	Lipid droplet 93 (no result: TAG inh) | Lipid drop inh inactive | AML12 tox img inactive
CCN1C(=O)/C(=C2\C=Cc3cc(C)ccc3N2CC)OC1=S	Lipid droplet 68 | Lipid drop inh 74 | AML12 tox img inactive | AML12 tox ATP inactive
C=CCn1c(SCc2ccc(OC)cc2)nnc1-c1cccnc1	none (no result: TAG inh, Lipid droplet)
